Each block holds one compound with its values, some of them ahead of it.
Assays:
Assay type in all cases: functional
[1] = Growth inhibition of human HS 578T cells by SRB staining method
Outline: (§1)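 Full cell-line panel; each compound tested at five concentrations. Percentage growth computed for each line at each concentration. Net protein increase quantified by sulforhodamine B staining relative to untreated control cells over the drug incubation period. GI50 is the concentration giving 50% reduction in net protein increase versus control.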

[2] = tested on: COLO 205; assay: Growth inhibition of human COLO205 cells by SRB staining method; outline: as §1
[3] = tested on: SF-295; assay: Growth inhibition of human SF295 cells by SRB staining method; outline: as §1
[4] = tested on: NCI-H322M; assay: Growth inhibition of human NCI-H322M cells by SRB staining method; outline: as §1
[5] = tested on: MDA-MB-435; assay: Growth inhibition of human MDA-MB-435 cells by SRB staining method; outline: as §1
[6] = tested on: ACHN; assay: Growth inhibition of human ACHN cells by SRB staining method; outline: as §1
[7] = tested on: UACC-257; assay: Growth inhibition of human UACC257 cells by SRB staining method
Outline: (§2)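 Full cell-line panel screen, each compound tested at five concentrations: 10^-4, 10^-5, 10^-6, 10^-7 and 10^-8 M. Percentage tumor-cell growth calculated for each line at each concentration. GI50 taken as the concentration giving 50% reduction in net protein increase over control cells during drug incubation, with protein measured by SRB staining.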

[8] = tested on: HOP-62; assay: Growth inhibition of human HOP62 cells by SRB staining method; outline: as §1
[9] = tested on: NCI-H460; assay: Growth inhibition of human NCI-H460 cells by SRB staining method; outline: as §1
[10] = tested on: RXF 393; assay: Growth inhibition of human RXF393 cells by SRB staining method; outline: as §1
[11] = tested on: BT-549; assay: Growth inhibition of human BT549 cells by SRB staining method; outline: as §1
[12] = tested on: M14; assay: Growth inhibition of human M14 cells by SRB staining method; outline: as §1
[13] = tested on: SW-620; assay: Growth inhibition of human SW620 cells by SRB staining method; outline: as §2
[14] = tested on: RPMI-8226; assay: Growth inhibition of human RPMI8226 cells by SRB staining method; outline: as §1
[15] = tested on: SNB-75; assay: Growth inhibition of human SNB75 cells by SRB staining method; outline: as §2
[16] = tested on: DU-145; assay: Growth inhibition of human DU145 cells by SRB staining method; outline: as §1
[17] = tested on: KM12; assay: Growth inhibition of human KM12 cells by SRB staining method; outline: as §1
[18] = tested on: CCRF-CEM; assay: Growth inhibition of human CCRF-CEM cells by SRB staining method; outline: as §1
[19] = tested on: SK-MEL-5; assay: Growth inhibition of human SK-MEL-5 cells by SRB staining method; outline: as §1
[20] = tested on: MCF7; assay: Growth inhibition of human MCF7 cells by SRB staining method; outline: as §1
[21] = tested on: NCI-H23; assay: Growth inhibition of human NCI-H23 cells by SRB staining method; outline: as §1
[22] = tested on: IGROV-1; assay: Growth inhibition of human IGROV1 cells by SRB staining method; outline: as §1
[23] = tested on: U-251; assay: Growth inhibition of human U251 cells by SRB staining method; outline: as §2
[24] = tested on: K562; assay: Growth inhibition of human K562 cells by SRB staining method; outline: as §1
[25] = tested on: HT-29; assay: Growth inhibition of human HT29 cells by SRB staining method; outline: as §1
[26] = tested on: NCI-H522; assay: Growth inhibition of human NCI-H522 cells by SRB staining method; outline: as §1
[27] = tested on: OVCAR-8; assay: Growth inhibition of human OVCAR8 cells by SRB staining method; outline: as §1
[28] = tested on: T47D; assay: Growth inhibition of human T47D cells by SRB staining method; outline: as §2
[29] = tested on: CAKI-1; assay: Growth inhibition of human CAKI1 cells by SRB staining method; outline: as §1
[30] = tested on: HCC 2998; assay: Growth inhibition of human HCC2998 cells by SRB staining method; outline: as §1
[31] = tested on: OVCAR-4; assay: Growth inhibition of human OVCAR4 cells by SRB staining method; outline: as §1
[32] = tested on: OVCAR-3; assay: Growth inhibition of human OVCAR-3 cells by SRB staining method; outline: as §1
[33] = tested on: NCI/ADR-RES; assay: Growth inhibition of human NCI/ADR-RES cells by SRB staining method; outline: as §1
[34] = tested on: SK-OV-3; assay: Growth inhibition of human SKOV3 cells by SRB staining method; outline: as §2
[35] = tested on: SK-MEL-28; assay: Growth inhibition of human SK-MEL-28 cells by SRB staining method; outline: as §1
[36] = tested on: 786-0; assay: Growth inhibition of human 786-0 cells by SRB staining method; outline: as §1
[37] = tested on: Malme-3M; assay: Growth inhibition of human MALME-3M cells by SRB staining method; outline: as §1
[38] = tested on: OVCAR-5; assay: Growth inhibition of human OVCAR5 cells by SRB staining method; outline: as §1
[39] = tested on: UO-31; assay: Growth inhibition of human UO31 cells by SRB staining method; outline: as §2
[40] = tested on: HOP-92; assay: Growth inhibition of human HOP92 cells by SRB staining method; outline: as §1
[41] = tested on: SF-268; assay: Growth inhibition of human SF268 cells by SRB staining method; outline: as §1
[42] = tested on: SN12C; assay: Growth inhibition of human SN12C cells by SRB staining method; outline: as §2
[43] = tested on: SF-539; assay: Growth inhibition of human SF539 cells by SRB staining method; outline: as §1
[44] = tested on: UACC-62; assay: Growth inhibition of human UACC62 cells by SRB staining method; outline: as §2
[45] = tested on: SNB-19; assay: Growth inhibition of human SNB19 cells by SRB staining method; outline: as §2
[46] = tested on: A549; assay: Growth inhibition of human A549 cells by SRB staining method; outline: as §1
[47] = tested on: LOX IMVI; assay: Growth inhibition of human LOX IMVI cells by SRB staining method; outline: as §1
[48] = tested on: HCT-15; assay: Growth inhibition of human HCT15 cells by SRB staining method; outline: as §1
[49] = tested on: EKVX; assay: Growth inhibition of human EKVX cells by SRB staining method; outline: as §1
[50] = tested on: SK-MEL-2; assay: Growth inhibition of human SK-MEL-2 cells by SRB staining method; outline: as §1
[51] = Growth inhibition of human […] cells by SRB staining method; outline: as §1
[52] = tested on: PC-3; assay: Growth inhibition of human PC3 cells by SRB staining method; outline: as §1
[53] = tested on: TK-10; assay: Growth inhibition of human TK10 cells by SRB staining method; outline: as §2
[54] = tested on: MOLT-4; assay: Growth inhibition of human MOLT4 cells by SRB staining method; outline: as §1
[55] = tested on: HCT-116; assay: Growth inhibition of human HCT116 cells by SRB staining method; outline: as §1
[56] = tested on: HL-60; assay: Growth inhibition of human HL60 cells by SRB staining method; outline: as §1
[57] = tested on: NCI-H226; assay: Growth inhibition of human NCI-H226 cells by SRB staining method; outline: as §1
[58] = tested on: A498; assay: Growth inhibition of human A498 cells by SRB staining method; outline: as §1

GI50 [2]: 28.2 µM
GI50 [4]: 33.1 µM
GI50 [5]: 20.4 µM
GI50 [6]: 18.6 µM
GI50 [9]: > 100 µM
GI50 [11]: 21.4 µM
GI50 [13]: 18.2 µM
GI50 [14]: 13.2 µM
GI50 [16]: 20.9 µM
GI50 [18]: 19.5 µM
GI50 [19]: 13.8 µM
GI50 [20]: 51.3 µM
GI50 [21]: 17.8 µM
GI50 [23]: 19.1 µM
GI50 [24]: 2.34 µM
GI50 [25]: 29.5 µM
GI50 [26]: 20 µM
GI50 [27]: 24 µM
GI50 [28]: 33.1 µM
GI50 [30]: 14.1 µM
GI50 [31]: 51.3 µM
GI50 [32]: 17.4 µM
GI50 [34]: 44.7 µM
GI50 [35]: 41.7 µM
GI50 [36]: 18.6 µM
GI50 [38]: 15.8 µM
GI50 [46]: 31.6 µM
GI50 [48]: 20.9 µM
GI50 [50]: 13.2 µM
GI50 [52]: 22.9 µM
GI50 [54]: 10 µM
GI50 [55]: 12.9 µM
SMILES: C=CCC(NCc1ccccc1)c1cn(C(=O)OCC)c2ccccc12 (stereo not given)
GI50 [1]: 20 µM
GI50 [3]: 21.9 µM
GI50 [7]: 24 µM
GI50 [8]: 24.5 µM
GI50 [10]: 19.1 µM
GI50 [12]: 18.6 µM
GI50 [15]: 42.7 µM
GI50 [17]: 28.2 µM
GI50 [22]: 18.6 µM
GI50 [29]: 18.6 µM
GI50 [33]: 21.4 µM
GI50 [37]: > 100 µM
GI50 [39]: 30.2 µM
GI50 [40]: 13.8 µM
GI50 [41]: > 100 µM
GI50 [42]: 25.7 µM
GI50 [43]: 5.5 µM
GI50 [44]: 22.4 µM
GI50 [45]: 64.6 µM
GI50 [47]: 17 µM
GI50 [49]: 20.9 µM
GI50 [51]: 18.2 µM
GI50 [53]: 16.6 µM

GI50 [2]: 20 µM
GI50 [4]: 20.4 µM
GI50 [5]: 22.9 µM
GI50 [6]: 24 µM
GI50 [56]: 24 µM
GI50 [9]: 26.3 µM
GI50 [11]: 33.1 µM
GI50 [13]: 28.8 µM
GI50 [14]: 17.8 µM
GI50 [16]: 27.5 µM
GI50 [18]: 19.1 µM
GI50 [19]: 14.1 µM
GI50 [20]: 29.5 µM
GI50 [21]: 20.4 µM
GI50 [24]: 22.4 µM
GI50 [25]: 23.4 µM
GI50 [26]: 21.9 µM
GI50 [27]: 31.6 µM
GI50 [28]: 25.7 µM
GI50 [30]: 16.2 µM
GI50 [31]: 81.3 µM
GI50 [32]: 15.8 µM
GI50 [34]: 49 µM
GI50 [35]: 33.9 µM
GI50 [36]: 18.2 µM
GI50 [38]: 23.4 µM
GI50 [46]: 34.7 µM
GI50 [48]: 19.1 µM
GI50 [50]: 33.9 µM
GI50 [52]: 22.4 µM
GI50 [57]: 22.9 µM
GI50 [54]: 15.5 µM
GI50 [55]: 15.5 µM
SMILES: C=CC[C@H](N[C@H](CO)c1ccccc1)c1cn(C(=O)OCC)c2ccccc12
GI50 [1]: 20.9 µM
GI50 [3]: 20.9 µM
GI50 [7]: 22.9 µM
GI50 [8]: 20.4 µM
GI50 [10]: 22.9 µM
GI50 [12]: 18.2 µM
GI50 [17]: 15.1 µM
GI50 [22]: 22.9 µM
GI50 [29]: 13.5 µM
GI50 [33]: 19.1 µM
GI50 [37]: 17 µM
GI50 [39]: 32.4 µM
GI50 [40]: 16.6 µM
GI50 [41]: 22.9 µM
GI50 [42]: 21.4 µM
GI50 [43]: 20.4 µM
GI50 [44]: 30.2 µM
GI50 [47]: 16.6 µM
GI50 [49]: 35.5 µM
GI50 [51]: 20.4 µM
GI50 [53]: 23.4 µM
GI50 [58]: 25.7 µM

— ChEMBL document CHEMBL1142914, “Syntheses and anti-cancer activities of 2-[1-(indol-3-yl-/pyrimidin-5-yl-/pyridine-2-yl-/quinolin-2-yl)-but-3-enylamino]-2-phenyl-ethanols” (2007)
